Assay results pooled from the literature.
Protocols differ between the studies behind these lines.
Target: Tyrosine-protein kinase receptor TYRO3 (TYRO3, Homo sapiens, UniProt Q06418)
Sequence (Q06418 41-890, as in one of the studies): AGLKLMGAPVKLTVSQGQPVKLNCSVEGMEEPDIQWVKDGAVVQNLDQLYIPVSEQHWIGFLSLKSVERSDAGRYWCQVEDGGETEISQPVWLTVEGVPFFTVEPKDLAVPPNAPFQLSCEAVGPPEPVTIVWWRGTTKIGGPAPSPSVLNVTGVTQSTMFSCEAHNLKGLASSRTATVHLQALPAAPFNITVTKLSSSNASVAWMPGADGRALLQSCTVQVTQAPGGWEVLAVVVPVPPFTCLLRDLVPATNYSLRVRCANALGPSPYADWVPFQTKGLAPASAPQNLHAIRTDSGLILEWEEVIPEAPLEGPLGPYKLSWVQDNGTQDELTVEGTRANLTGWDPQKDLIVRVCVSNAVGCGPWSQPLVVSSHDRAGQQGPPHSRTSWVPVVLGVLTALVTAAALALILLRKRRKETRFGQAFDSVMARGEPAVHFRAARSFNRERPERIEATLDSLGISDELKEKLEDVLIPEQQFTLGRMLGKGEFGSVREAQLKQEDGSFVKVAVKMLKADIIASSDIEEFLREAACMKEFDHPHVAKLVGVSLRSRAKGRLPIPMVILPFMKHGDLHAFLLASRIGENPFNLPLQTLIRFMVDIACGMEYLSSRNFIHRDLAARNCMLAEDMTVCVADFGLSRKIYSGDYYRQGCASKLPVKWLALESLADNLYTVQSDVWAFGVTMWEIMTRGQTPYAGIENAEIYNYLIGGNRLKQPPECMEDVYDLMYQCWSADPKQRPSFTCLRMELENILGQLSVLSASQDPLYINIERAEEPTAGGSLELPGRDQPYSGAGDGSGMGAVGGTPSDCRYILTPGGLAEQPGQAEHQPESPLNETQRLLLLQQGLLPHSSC

SMILES | test | conditions | endpoint | result
C#Cc1n[nH]c2c(-c3cn([C@@H](C)c4ccccc4)c(=O)[nH]c3=O)cc(F)cc12 | enzyme activity, inhibitor | 0.1 µM | inhibition | 47.7%
Cn1cc(-c2cc(F)cc(N3CCn4c(cc5c4CCCC5)C3=O)c2CO)cc(Nc2ccc(N3CCN(C4COC4)CC3)cn2)c1=O | enzyme activity, inhibitor | 0.1 µM | inhibition | 17%
N#CC1(c2ccccn2)CCN(Cc2cc(C(=O)O)c(=O)n3ccccc23)CC1 | cell-free assay, competition with immobilised ligand | 1 µM | remaining binding | 98%
COc1ncccc1-c1cnn2ccc(N3CCN(C(=O)OC(C)C)CC3)nc12 | binding, competition with immobilised ligand | 1 µM | remaining binding | 100%
Cn1cc(-c2cccc(N3CCc4c(sc5c4CC(C)(C)C5)C3=O)c2CO)cc(Nc2ccncn2)c1=O | enzyme activity, inhibitor | 1 µM | inhibition | 4%
C#Cc1n[nH]c2c(-c3cn([C@@H](C)c4ccccn4)c(=O)[nH]c3=O)cc(F)cc12 | enzyme activity, inhibitor | 0.1 µM | inhibition | 30.8%
CC(C)(C)c1cc(C=C(C#N)C#N)cc(Br)c1O | enzyme activity, inhibitor | 0.5 µM | remaining activity | 110%
Cc1nn(C)cc1-c1nc2c(N3CCN(Cc4ccc(Cl)cc4)CC3)c(Cl)cnc2[nH]1 | binding, competition with immobilised ligand | 1 µM | remaining binding | 73%
O=c1[nH]c2ccccc2n1C1CCN(Cc2ccc(-c3[nH]c4cc5ncnc5cc4nc3-c3ccccc3)cc2)CC1 | cell-free assay | 0.5 µM | remaining signal | 103%
Cn1cncc1[C@@](O)(COc1ccc(C#N)cc1-c1ccc(OC(F)(F)F)cc1)c1ccc(C#N)cc1 | cell-free assay, competition with immobilised ligand | 1 µM | remaining binding | 100%
